Source: ChEMBL document CHEMBL2150931, “Design, synthesis, and biological activity of a novel series of human sirtuin-2-selective inhibitors” (J Med Chem, 2012)
The source made the active and inactive calls. The calls are words filed in the database; no cut-off is given here.

Assays:
[1] = molecular target: T1, NAD-dependent protein deacetylase sirtuin-1 (Homo sapiens) (UniProt Q96EB6); details: HCT-116, 10 uM
T1 sequence (whole entry): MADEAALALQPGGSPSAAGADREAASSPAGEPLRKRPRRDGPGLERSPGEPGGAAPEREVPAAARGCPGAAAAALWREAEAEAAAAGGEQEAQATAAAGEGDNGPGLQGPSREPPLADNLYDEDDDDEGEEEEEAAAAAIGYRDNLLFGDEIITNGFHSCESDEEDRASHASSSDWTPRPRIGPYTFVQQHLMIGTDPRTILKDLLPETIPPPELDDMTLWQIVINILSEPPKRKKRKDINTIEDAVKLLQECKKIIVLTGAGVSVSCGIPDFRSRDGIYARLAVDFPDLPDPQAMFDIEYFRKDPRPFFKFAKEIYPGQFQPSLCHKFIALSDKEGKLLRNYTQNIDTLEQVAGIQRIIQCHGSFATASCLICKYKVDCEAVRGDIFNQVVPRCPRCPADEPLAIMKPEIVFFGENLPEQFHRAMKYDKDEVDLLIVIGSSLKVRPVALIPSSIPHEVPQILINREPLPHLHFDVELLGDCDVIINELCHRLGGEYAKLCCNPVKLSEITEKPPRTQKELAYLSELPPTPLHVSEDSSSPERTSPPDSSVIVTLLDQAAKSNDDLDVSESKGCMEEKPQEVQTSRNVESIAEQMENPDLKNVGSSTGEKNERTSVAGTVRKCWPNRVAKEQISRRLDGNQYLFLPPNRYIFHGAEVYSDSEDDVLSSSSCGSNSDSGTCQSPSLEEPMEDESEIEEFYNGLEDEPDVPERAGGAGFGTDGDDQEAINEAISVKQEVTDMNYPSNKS

[2] = molecular target: T2, NAD-dependent protein deacetylase sirtuin-1 (Homo sapiens, UniProt Q96EB6); test: Inhibition of human recombinant SIRT1 using Fluor de Lys-SIRT as substrate incubated for 60 mins prior to substrate addition measured after 60 mins by fluorimetric analysis
T2 sequence (Q96EB6 whole entry): T1 sequence (whole entry)
How it was run: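 Human recombinant SIRT1 run the same way: 60 min at 37 °C with 1 mM NAD⁺ and serial compound dilutions, then 25 μM Fluor de Lys-SIRT substrate for 60 min. Stopped with nicotinamide-containing Developer II and read 45 min later at ex 360/em 460 nm. IC₅₀ from logit regression of % inhibition vs control; means of ≥3 experiments.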

[3] = molecular target: T3, NAD-dependent protein deacetylase sirtuin-2 (Homo sapiens) (UniProt Q8IXJ6); details: HCT-116, 10 uM
T3 sequence (whole entry): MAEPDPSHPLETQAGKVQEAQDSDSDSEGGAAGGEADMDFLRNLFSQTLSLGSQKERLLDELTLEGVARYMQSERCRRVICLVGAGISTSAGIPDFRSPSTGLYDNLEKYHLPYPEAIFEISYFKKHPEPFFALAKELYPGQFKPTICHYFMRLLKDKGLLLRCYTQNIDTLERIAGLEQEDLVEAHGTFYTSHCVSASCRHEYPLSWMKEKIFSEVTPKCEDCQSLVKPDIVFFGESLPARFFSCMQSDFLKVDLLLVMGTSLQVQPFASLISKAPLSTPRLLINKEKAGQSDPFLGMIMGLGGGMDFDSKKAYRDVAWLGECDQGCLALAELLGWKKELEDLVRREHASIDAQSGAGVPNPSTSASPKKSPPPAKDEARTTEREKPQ

[4] = molecular target: T4, NAD-dependent protein deacetylase sirtuin-2 (Homo sapiens, UniProt Q8IXJ6); test: Inhibition of human recombinant SIRT2 using Fluor de Lys-SIRT as substrate incubated for 60 mins prior to substrate addition measured after 60 mins by fluorimetric analysis
T4 sequence (Q8IXJ6 whole entry): T3 sequence (whole entry)
How it was run: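 Human recombinant SIRT2 preincubated with 1 mM NAD⁺ and serial compound dilutions for 60 min at 37 °C, then 25 μM Fluor de Lys-SIRT substrate added. Reaction stopped at 60 min with Developer II containing nicotinamide. Fluorescence read 45 min later at ex 360/em 460 nm. % inhibition taken against control wells. IC₅₀ obtained by regression of log[Inh] vs logit % inhibition; means of ≥3 experiments.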

[5] = molecular target: T1, NAD-dependent protein deacetylase sirtuin-1 (Homo sapiens); test: Inhibition of human recombinant SIRT1 using Fluor de Lys-SIRT as substrate at 100 uM incubated for 60 mins prior to substrate addition measured after 60 mins by fluorimetric analysis
How it was run: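 Single-point SIRT1 test at 100 μM compound. Human recombinant enzyme with 1 mM NAD⁺ at 37 °C for 60 min, then 25 μM Fluor de Lys-SIRT substrate for 60 min. Stopped with nicotinamide developer; fluorescence read at 360/460 nm after 45 min. Inhibition expressed as % relative to uninhibited control wells.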

Row | Compound | inhibition [1] | IC50 [2] [µM] | inhibition [3] | IC50 [4] [µM] | inhibition [5] [%]
1 | NC(=O)C1CCCc2c1[nH]c1ccc(Cl)cc21 (stereo unspecified) | Active | – | – | – | –
2 | N#C/C(=C\c1ccc(-c2cc(Cl)ccc2Cl)o1)C(=O)Nc1cccc2ncccc12 | – | 30 | Active | – | –
3 | NC(=O)c1ccccc1Nc1ccc(OCc2ccccc2)cc1 | – | > 100 | – | 33 | 13
